Test results published in ChEMBL document CHEMBL5252546, “Salutaxel, a Conjugate of Docetaxel and a Muramyl Dipeptide (MDP) Analogue, Acts as Multifunctional Prodrug That Inhibits Tumor Growth and Metastasis” (J Med Chem, 2018).
Activity calls are given as the source filed them. No cut-off for these calls is given here.

What was measured:
4T1 [1] = test: Antitumor activity against mouse 4T1 cells implanted in BALB/c mouse assessed as decrease in serum TIMP-1 level at 5.7 mg/kg,iv administrated once per week for 4 weeks by ELISA; format: functional, organism-based
4T1 [2] = test: Antitumor activity against mouse 4T1 cells implanted in BALB/c mouse assessed as decrease in serum IL-6 level at 5.7 mg/kg,iv administrated once per week for 4 weeks by ELISA; format: functional, organism-based
4T1 [3] = test: Antitumor activity against mouse 4T1 cells implanted in BALB/c mouse assessed as increase in tumor NOD1 expression level at 5.7 mg/kg,iv administrated once per week for 4 weeks in presence of MDA-205 by western blot assay; format: functional, organism-based
Method in brief: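 Tumour-bearing BALB/c mice (4T1 cells into mammary fat pad) given iv saline vehicle or test agents once weekly for 4 weeks. Tumours excised and probed by western blot for MMP9, MMP2 and NOD1, β-actin as loading control. Bands averaged over five mice per group; representative of two independent experiments.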

4T1 [4] = test: Antitumor activity against mouse 4T1 cells xenografted with BALB/c mouse assessed as decrease in tumor volume at 5.7 mg/kg,iv administrated once per week for 4 weeks; format: functional, organism-based
Method in brief: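 4T1 cells injected into mammary fat pads of BALB/c mice. Dosing iv once per week for 4 weeks, saline vehicle; single-agent arms were given alone or with the peptide component (5b or 6). Endpoints were body weight, tumour volume, tumour weight, lung metastatic nodule count and lung metastasis score. Mean ± SEM, n = 10; ANOVA and Student's t test.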

[5] = Cmax in mouse plasma implanted with mouse 4T1 cells at 5.7 mg/kg,iv measured upto 72 hrs; format: ADME, organism-based; design: dose 5.7 mg/kg, time < 72 hrs, route iv
[6] = Toxicity in BALB/c mouse xenografted with human HCT-116 cells assessed as side effects at 5.7 mg/kg,iv administrated once per week for 3 weeks; format: organism-based; details: in vivo, 504 h
Method in brief: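 Nude BALB/c nu/nu mice received subcutaneous human tumour cells into the right flank. Dosing started at mean tumour volume of 100–120 mm3, iv once weekly for 3 weeks; the taxane arm was an equimolar control. Body weight and overt side effects were monitored. Mean ± SEM, n = 8.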

4T1 [7] = test: Antitumor activity against mouse 4T1 cells implanted in BALB/c mouse assessed as decrease in lung metastasis at 5.7 mg/kg,iv administrated once per week for 4 weeks by H and E staining based assay; format: functional, organism-based
Method in brief: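 BALB/c mice bearing orthotopic mammary fat pad 4T1 tumors, dosed iv weekly for 4 weeks with saline vehicle as control. Lung sections stained with hematoxylin and eosin and examined by light microscopy at 40× for metastasis, inflammatory infiltration and alveolar wall thickening.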

4T1 [8] = test: Antitumor activity against mouse 4T1 cells implanted in BALB/c mouse assessed as decrease in serum TIMP-1 level at 5.7 mg/kg,iv administrated once per week for 4 weeks in presence of MDA-205 by ELISA; format: functional, organism-based
4T1 [9] = test: Antitumor activity against mouse 4T1 cells implanted in BALB/c mouse assessed as increase in spleen NOD1 expression level at 5 to 20 mg/kg,iv administrated once per week for 4 weeks by western blot assay; format: functional, organism-based; details: dose 5-20 mg/kg
Method in brief: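 4T1 fat-pad model in BALB/c mice, iv once weekly for 4 weeks; MMP9, MMP2 and NOD1 in spleen, lung and tumour by western blot, β-actin loading control; bands averaged over five mice per group, representative of two independent experiments.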

[10] = Drug metabolism in monkey hepatocytes assessed as docetaxel metabolite formation at 20 uM incubated for 180 mins; format: ADME, cell-based, Macaca mulatta, Hepatocyte; details: rhesus monkey, 3 h
[11] = Drug metabolism in mouse hepatocytes assessed as MDA-205 metabolite formation at 20 uM incubated for 180 mins; format: ADME, cell-based, Hepatocyte; details: 3 h
[12] = Drug metabolism in mouse hepatocytes assessed as docetaxel metabolite formation at 20 uM incubated for 180 mins; format: ADME, cell-based, Hepatocyte; details: 3 h
[13] = Tmax in male Beagle dog at 4 mg/kg,iv measured upto 24 hrs; format: ADME, organism-based, Canis lupus familiaris; details: in vivo
[14] = Drug concentration in plasma of rat assessed as docetaxel concentration at 2 to 8 mg/kg,iv measured upto 24 hrs; format: ADME, organism-based; details: in vivo, dose 2-8 mg/kg
Method in brief: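 Rats were given a single iv injection at 2, 4 or 8 mg/kg. Plasma parent drug and released docetaxel were followed over time. Cmax, Tmax, AUC, MRT, t1/2, CL and Vss were reported for males, females and all animals combined.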

4T1 [15] = test: Antitumor activity against mouse 4T1 cells xenografted with BALB/c mouse assessed as inhibition of tumor growth at 5 to 20 mg/kg,iv administrated once per week for 4 weeks; format: functional, organism-based; details: dose 5-20 mg/kg
Method in brief: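 4T1 cells injected into the mammary fat pad of BALB/c mice; iv saline vehicle or 5, 10 or 20 mg/kg once weekly for 4 weeks; body weight, tumour volume, tumour weight, lung metastatic nodule count and metastasis score recorded; n = 10, mean ± SEM, ANOVA and Student's t test.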

[16] = Clearance in female Beagle dog at 1 mg/kg,iv measured upto 24 hrs; format: ADME, organism-based, Canis lupus familiaris; details: in vivo
Method in brief: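 Beagle dogs were given a single iv infusion at 1, 2 or 4 mg/kg. Plasma parent drug and released docetaxel were followed over time. Cmax, Tmax, AUC, MRT, t1/2, CL and Vss were reported by sex and for all dogs combined.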

[17] = Half life in female Beagle dog at 2 mg/kg,iv measured upto 24 hrs; format: ADME, organism-based, Canis lupus familiaris; details: in vivo
[18] = Volume of distribution at steady state in Beagle dog at 2 mg/kg,iv measured upto 24 hrs; format: ADME, organism-based, Canis lupus familiaris; details: in vivo, read-out: Vdss
[19] = AUC (0-t) in male rat at 2 mg/kg,iv measured upto 24 hrs; format: ADME, organism-based; design: time < 24 hrs, dose 2 mg/kg, route iv; details: in vivo
Method in brief: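 Single iv dose: rats 2, 4 or 8 mg/kg by intravenous injection; Beagle dogs 1, 2 or 4 mg/kg by intravenous infusion. Plasma concentration–time data were analysed by sex and pooled. Reported parameters: Cmax, Tmax, AUC0−t, AUC0−∞, MRT0−∞, t1/2, CL, Vss, given as mean ± SD.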

4T1 [20] = test: Antitumor activity against mouse 4T1 cells implanted in BALB/c mouse assessed as decrease in serum S100A9 level at 20 mg/kg,iv administrated once per week for 4 weeks by ELISA; format: functional, organism-based
Method in brief: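 4T1 fat-pad model in BALB/c mice, iv 5–20 mg/kg once weekly for 4 weeks, with vehicle and naive groups; serum MMP9, TIMP-1, IL-6 and S100A9 measured by mouse ELISA kits.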

[21] = Toxicity in Beagle dog assessed as erythema at 3 to 18 mg/kg,iv measured upto 24 hrs; format: organism-based, Canis lupus familiaris; details: in vivo, dose 3-18 mg/kg
[22] = MRT (0 to infinity) in rat at 8 mg/kg,iv measured upto 24 hrs; format: ADME, organism-based; details: in vivo
[23] = Drug distribution in rat lung at 4 mg/kg,iv measured by 0.25 hrs; format: ADME, organism-based; details: in vivo
Method in brief: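 Rats received 4 mg/kg iv. Parent drug and released docetaxel were assayed in tissues and plasma from the first sampling at 0.25 h to 24 h. The lower limit of quantitation was 200 ng/g.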

[24] = MRT (0 to infinity) in male Beagle dog at 1 mg/kg,iv measured upto 24 hrs; format: ADME, organism-based, Canis lupus familiaris; details: in vivo
[25] = Toxicity in Beagle dog assessed as effect on gastrointestinal tract at 3 to 18 mg/kg,iv measured upto 24 hrs; format: organism-based, Canis lupus familiaris; details: in vivo, dose 3-18 mg/kg
[26] = Half life in male rat at 8 mg/kg,iv measured upto 24 hrs; format: ADME, organism-based; details: in vivo

With `CC(=O)O[C@@]12CO[C@@H]1C[C@H](O)[C@@]1(C)C(=O)[C@H](O)C3=C(C)[C@@H](OC(=O)[C@H](O)[C@@H](NC(=O)OC(C)(C)C)c4ccccc4)C[C@@](O)([C@@H](OC(=O)c4ccccc4)[C@H]21)C3(C)C` [DOCETAXEL ANHYDROUS] the Activity (4T1 [1]) was “Active”, the Activity (4T1 [2]) was “Active” and the Activity (4T1 [3]) was “inactive”. The Activity (4T1 [4]) was “Active”, the Cmax [5] was 8.09 µM and the Activity [6] was “Non-Toxic”. The Activity (4T1 [7]) was “Active” and the Activity (4T1 [8]) was “Active”.

With `CC(=O)O[C@@]12CO[C@@H]1C[C@H](O)[C@@]1(C)C(=O)[C@H](O)C3=C(C)[C@@H](OC(=O)[C@H](OC(=O)CCC(=O)NCCCC[C@H](NC(=O)CC[C@@H](NC(=O)[C@H](C)NC(=O)/C=C/c4ccc(F)cc4Cl)C(N)=O)C(=O)O)[C@@H](NC(=O)OC(C)(C)C)c4ccccc4)C[C@@](O)([C@@H](OC(=O)c4ccccc4)[C@H]21)C3(C)C` the Activity (4T1 [9]) was “Active”, the Drug metabolism [10] was “Metabolite_Detected” and the Drug metabolism [11] was “Metabolite_Detected”. For the same compound, the Drug metabolism [12] was “Metabolite_Detected”, the Tmax [13] was 30 min and the Drug uptake [14] was 0.79%. For the same compound, the inhibition (4T1 [15]) was “Dose-Dependent Effect”, the clearance [16] was 11.2 mL/min/kg and the half-life [17] was 30.9 min. For the same compound, the Vd [18] was 0.083 L/kg, the AUC(0-t) at 24 h [19] was 6090 ng·h/mL and the Activity (4T1 [20]) was “Active”. For the same compound, the Activity [21] was “Toxic”, the MRT inf [22] was 33.1 min and the Drug uptake [23] was “Active”. For the same compound, the MRT inf [24] was 12.1 min, the Activity [25] was “Toxic” and the half-life [26] was 21.4 min.
